Results published in ChEMBL document CHEMBL2417499, “Structure-activity relationship studies of Niemann-Pick type C1-like 1 (NPC1L1) ligands identified by screening assay monitoring pharmacological chaperone effect” (Bioorg Med Chem, 2013).
pEC50: −log10 of the molar value. Activity calls are given as the source filed them. The rule behind the calls is not given here.

Experiments:
HEK293 [1] = assay: Cytotoxicity against HEK293 cells transfected with human GFP-tagged NPC1L1 L1072T/L1168I mutant; assay type: cell-based
HEK293 [2] = assay: Binding affinity to human GFP-tagged NPC1L1 L1072T/L1168I mutant expressed in HEK293 cells assessed as localization to endoplasmic reticulum and plasma membrane at 10 uM after 24 hrs by fluorescence microscopic analysis; assay type: cell-based
How it was run: (§1)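 HEK293 cells stably expressing NPC1L1-GFP mutant from a CMV promoter, kept under G418 (0.4 mg/mL). Seeded at 6,000 cells/well on poly-lysine-coated glass in DMEM with 1% FBS. Dosed next day in 0.1% DMSO final for 24 h, then fixed in 3.7% formaldehyde and imaged at ×100. Each cell in 25 images scored ER 0 to PM 1; mean reported as % plasma membrane localization.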

HEK293 [3] = assay: Competitive binding affinity to human GFP-tagged NPC1L1 L1072T/L1168I mutant expressed in HEK293 cells assessed as localization to endoplasmic reticulum and plasma membrane at 0.01 to 10 uM after 24 hrs by fluorescence microscopic analysis in presence of N,N-(Dimethyl)-delta(5)-cholenamid-3beta-yl N,N-bis(2-hydroxyethyl)carbamate; assay type: cell-based
[4] = target: T1, NPC intracellular cholesterol transporter 1 (Homo sapiens) (UniProt O15118); assay: (§2) Binding affinity to NPC1 (unknown origin)
T1 sequence (whole entry): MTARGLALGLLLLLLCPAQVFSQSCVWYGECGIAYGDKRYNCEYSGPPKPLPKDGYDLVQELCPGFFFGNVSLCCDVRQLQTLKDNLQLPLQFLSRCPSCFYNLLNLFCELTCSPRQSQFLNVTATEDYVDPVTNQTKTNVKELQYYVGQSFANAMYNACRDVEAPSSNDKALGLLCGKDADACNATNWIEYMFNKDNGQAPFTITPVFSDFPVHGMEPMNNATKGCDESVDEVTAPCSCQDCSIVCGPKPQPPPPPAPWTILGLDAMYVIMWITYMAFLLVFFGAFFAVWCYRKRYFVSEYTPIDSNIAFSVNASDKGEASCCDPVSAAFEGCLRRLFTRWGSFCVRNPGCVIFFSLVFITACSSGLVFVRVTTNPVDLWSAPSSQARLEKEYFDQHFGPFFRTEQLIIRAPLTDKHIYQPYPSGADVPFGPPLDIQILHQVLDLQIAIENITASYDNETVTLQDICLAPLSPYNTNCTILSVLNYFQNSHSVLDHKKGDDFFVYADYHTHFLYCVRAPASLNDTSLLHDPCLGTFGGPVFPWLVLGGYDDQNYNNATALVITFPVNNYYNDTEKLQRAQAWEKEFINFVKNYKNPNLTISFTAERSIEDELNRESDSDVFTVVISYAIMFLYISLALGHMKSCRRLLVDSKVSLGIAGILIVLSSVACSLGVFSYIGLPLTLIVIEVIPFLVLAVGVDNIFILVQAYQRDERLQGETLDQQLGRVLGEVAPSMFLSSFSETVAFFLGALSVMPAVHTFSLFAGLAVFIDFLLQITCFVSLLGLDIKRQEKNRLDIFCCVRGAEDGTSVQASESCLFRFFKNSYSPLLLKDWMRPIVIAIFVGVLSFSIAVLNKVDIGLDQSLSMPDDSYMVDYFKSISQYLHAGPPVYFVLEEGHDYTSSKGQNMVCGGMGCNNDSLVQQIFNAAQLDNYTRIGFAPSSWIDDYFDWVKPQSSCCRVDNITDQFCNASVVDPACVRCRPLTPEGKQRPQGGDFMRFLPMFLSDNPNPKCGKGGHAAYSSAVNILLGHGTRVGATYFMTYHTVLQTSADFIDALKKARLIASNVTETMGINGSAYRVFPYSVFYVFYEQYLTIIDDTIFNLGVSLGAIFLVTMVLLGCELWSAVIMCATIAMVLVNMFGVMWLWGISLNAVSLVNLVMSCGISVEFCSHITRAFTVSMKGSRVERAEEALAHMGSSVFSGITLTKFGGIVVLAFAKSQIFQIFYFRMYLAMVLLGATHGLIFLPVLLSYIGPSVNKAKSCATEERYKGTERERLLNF

HEK293 [5] = assay: Binding affinity to human GFP-tagged NPC1L1 L1072T/L1168I mutant expressed in HEK293 cells assessed as localization to endoplasmic reticulum and plasma membrane at 3 uM after 24 hrs by fluorescence microscopic analysis; assay type: cell-based; how it was run: as §1
[6] = Binding affinity to human GFP-tagged NPC1L1 L1072T/L1168I mutant expressed in HEK293 cells assessed as localization to endoplasmic reticulum and plasma membrane after 24 hrs by fluorescence microscopic analysis; assay type: cell-based; details: read-out: EC50
How it was run: (§3)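 HEK293 cells stably expressing the GFP-tagged construct (G418 0.4 mg/mL) were seeded at 6,000 cells/well in DMEM with 1% FBS on poly-lysine-coated glass. On day 2 they were treated for 24 h, final DMSO 0.1%. Cells were fixed in 3.7% formaldehyde and imaged at ×100. Across 25 images, cells were scored ER 0 to PM 1 and averaged as % plasma membrane localization. EC50 was taken from this score.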

HEK293 [7] = assay: Binding affinity to human GFP-tagged NPC1L1 L1072T/L1168I mutant expressed in HEK293 cells assessed as protein stabilization after 24 hrs by fluorescence assay; assay type: cell-based
How it was run: (§4)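 Stable HEK293 lines were grown to 70% confluency in phenol red-free medium in 12-well plates and exposed to vehicle or compound for 24 h. Supernatant GFP fluorescence was read and normalized to BCA total protein, n = 3.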

HEK293 [8] = assay: Binding affinity to human GFP-tagged NTD-deleted NPC1L1 L1072T/L1168I mutant expressed in HEK293 cells assessed as localization to plasma membrane at 10 uM after 24 hrs by fluorescence microscopic analysis; assay type: cell-based
How it was run: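 HEK293 cells stably expressing the GFP-tagged NTD-deleted mutant were treated for 24 h with 0.1% final DMSO, then fixed in 3.7% formaldehyde. Cells were imaged at ×100 and scored from ER (0) to PM (1) over 25 images, reported as % plasma membrane localization.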

HEK293 [9] = assay: Binding affinity to human GFP-tagged NTD-deleted NPC1L1 L1072T/L1168I mutant expressed in HEK293 cells assessed as protein stabilization after 24 hrs by fluorescence assay; assay type: cell-based; how it was run: as §4
Homo sapiens = species on record: Homo sapiens; assay: Selectivity ratio of EC50 for NPC1 (unknown origin) to EC50 for human GFP-tagged NPC1L1 L1072T/L1168I mutant
[10] = target: T2, NPC intracellular cholesterol transporter 1 (Homo sapiens, UniProt O15118); assay: as §2
T2 sequence (O15118 whole entry): T1 sequence (whole entry)

[11] = Binding affinity to human GFP-tagged NTD-deleted NPC1L1 L1072T/L1168I mutant expressed in HEK293 cells assessed as localization to plasma membrane after 24 hrs by fluorescence microscopic analysis; assay type: cell-based; how it was run: as §3

Compound: CCN(CC)C(=O)CC[C@@H](C)[C@H]1CC[C@H]2[C@@H]3CC=C4C[C@@H](O)CC[C@]4(C)[C@H]3CC[C@]12C
- Activity (HEK293 [1]): Toxic

Compound: O=C1[C@H](CC[C@H](O)c2ccc(F)cc2)[C@@H](c2ccc(O)cc2)N1c1ccc(F)cc1
- Activity (HEK293 [2]): inactive
- Activity (HEK293 [3]): inactive

Compound: CC(C)CC[C@H](O)[C@@H](C)[C@H]1CC[C@H]2[C@@H]3CC=C4C[C@@H](O)CC[C@]4(C)[C@H]3CC[C@]12C
- Activity [4]: Active
- Activity (HEK293 [2]): inactive

Compound: CC(C)CCC[C@@H](C)[C@H]1CC[C@H]2[C@@H]3C[C@@H](O)[C@@]4(O)C[C@@H](O)CC[C@]4(C)[C@H]3CC[C@]12C
- Activity [4]: Active
- Activity (HEK293 [5]): inactive

Compound: C[C@H](CCCC(C)(C)O)[C@H]1CC[C@H]2[C@@H]3CC=C4C[C@@H](O)CC[C@]4(C)[C@H]3CC[C@]12C
- Activity [4]: Active
- pEC50 [6]: 5.64

Compound: CC(C)CCC[C@@H](C)[C@H]1CC[C@H]2[C@@H]3CC=C4C[C@@H](O)CC[C@]4(CO)[C@H]3CC[C@]12C
- Activity (HEK293 [2]): inactive
- Activity (HEK293 [7]): inactive

Compound: CCCCN(CCCC)C(=O)O[C@H]1CC[C@@]2(C)C(=CC[C@H]3[C@@H]4CC[C@H]([C@H](C)CCC(=O)N(C)C)[C@@]4(C)CC[C@@H]32)C1
- Activity (HEK293 [8]): inactive
- Activity (HEK293 [2]): inactive

Compound: C[C@H](CCC(=O)N(C)C)[C@H]1CC[C@H]2[C@@H]3CC=C4C[C@@H](OC(=O)N(CCO)CCO)CC[C@]4(C)[C@H]3CC[C@]12C
- Activity (HEK293 [9]): Active
- Ratio EC50 (Homo sapiens): 2.5
- pEC50 [10]: 5.80
- pEC50 [11]: 5.77
- Activity (HEK293 [7]): Dose-dependent effect
- pEC50 [6]: 6.19

Compound: CCCN(CCC)C(=O)CC[C@@H](C)[C@H]1CC[C@H]2[C@@H]3CC=C4C[C@@H](O)CC[C@]4(C)[C@H]3CC[C@]12C
- Activity (HEK293 [1]): Toxic
